Measurements reported in ChEMBL document CHEMBL3853320, “Discovery of Imidazoquinolines as a Novel Class of Potent, Selective, and in Vivo Efficacious Cancer Osaka Thyroid (COT) Kinase Inhibitors” (J Med Chem, 2016).
≈ marks a conversion by molar mass, not a printed value.

Experiments:
[1] = Drug excretion in bile-duct cannulated Sprague-Dawley rat urine at 3 mg/kg, iv; assay type: ADME, organism-based; conditions: read-out: Drug excretion
[2] = Drug excretion in bile-duct cannulated Sprague-Dawley rat bile at 3 mg/kg, iv; assay type: ADME, organism-based; conditions: read-out: Drug excretion
[3] = Metabolic stability in Sprague-Dawley rat liver microsomes assessed as parent compound remaining at 5 uM after 1 hr in presence of NADPH by HPLC/MS analysis; assay type: ADME; conditions: read-out: Stability
[4] = Clearance in wild type Sprague-Dawley rat plasma at 1 mg/kg, iv; assay type: ADME, organism-based
Summary of the method: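 Male wild-type Sprague–Dawley rats were given 1 mg/kg intravenously. Clearance was derived from plasma.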

[5] = Metabolic stability in bile-duct cannulated Sprague-Dawley rat assessed as parent compound remaining in blood at 3 mg/kg, iv measured 4 hrs post dose; assay type: ADME, organism-based; conditions: read-out: Stability
Summary of the method: (§1)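 Bile-duct cannulated rats dosed in vivo. Parent and metabolites in each matrix were expressed as relative peak areas of the drug-related components detected, at the stated sampling time or collection period post dose.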

[6] = Equilibrium solubility of the compound at pH 4 after 16 hrs by mass spectrometric analysis; assay type: physicochemical; conditions: buffer
[7] = Drug excretion in bile-duct cannulated Sprague-Dawley rat liver at 3 mg/kg, iv measured 8 hrs post dose; assay type: ADME, organism-based; conditions: in vivo
[8] = target: T1, Mitogen-activated protein kinase kinase kinase 8 (Homo sapiens, UniProt P41279); experiment: Inhibition of COT in LPS-stimulated human whole blood assessed as reduction in TNFalpha release incubated for 30 mins followed by stimulation with LPS for 3 hrs by HTRF assay; assay type: tissue-based
Summary of the method: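 Human whole blood was stimulated with LPS, and TNFα release was measured as IC50.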

[9] = Half life in wild type Sprague-Dawley rat liver microsomes at 5 uM preincubated for 3 mins followed by NADPH addition measured after 1 hr by HPLC/MS analysis; assay type: ADME
[10] = Metabolic stability in bile-duct cannulated Sprague-Dawley rat assessed as parent compound remaining in blood at 3 mg/kg, iv measured 1 hr post dose; assay type: ADME, organism-based; conditions: read-out: Stability
[11] = target: T1, Mitogen-activated protein kinase kinase kinase 8; experiment: Inhibition of COT in LPS-stimulated human PBMC assessed as reduction in TNFalpha release incubated for 1 hr followed by stimulation with LPS for 4 hrs by HTRF assay
Summary of the method: (§2)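 Primary human PBMCs were stimulated with LPS. Read-outs were pERK, TNFα release, or p65 phosphorylation, each reported as IC50.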

[12] = Drug metabolism in human liver S9 fraction assessed as 1-(2-(1-morpholinopropan-2-ylamino)benzo[d]thiazol-6-yl)-8-(pyridin-4-yl)-1H-imidazo[4,5-c][1,7]naphthyridin-4(5H)-one metabolite formation in absence of NADPH after 5 to 120 mins by LC/MS/MS analysis; assay type: ADME
Summary of the method: (§3)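 Rat or human liver S9 fractions were incubated without NADPH cofactor. Loss of parent and formation of the 4-oxo metabolite M1 were monitored.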

[13] = Drug excretion in bile-duct cannulated Sprague-Dawley rat kidney at 3 mg/kg, iv measured 8 hrs post dose; assay type: ADME, organism-based; conditions: in vivo
[14] = Metabolic stability in bile-duct cannulated Sprague-Dawley rat assessed as parent compound remaining in bile at 3 mg/kg, iv measured over 8 hrs post dose; assay type: ADME, organism-based; conditions: read-out: Stability
[15] = Metabolic stability in bile-duct cannulated Sprague-Dawley rat assessed as parent compound remaining in feces at 3 mg/kg, iv measured over 8 hrs post dose; assay type: ADME, organism-based; conditions: read-out: Stability; summary of the method: as §1
[16] = Protein binding in human plasma at 5 uM after 4 hrs by rapid equilibrium dialysis method; assay type: ADME, cell-free; conditions: read-out: PPB (converted)
[17] = target: T1, Mitogen-activated protein kinase kinase kinase 8; experiment: Inhibition of human COT (66 to 395 residues) expressed in Sf21 cells using 5-Fluo-Ahx-AGAGSGQLIDSNleANSFVGTR-NH2 as substrate after 60 mins by caliper microfluidic mobility shift assay
[18] = Drug metabolism in Sprague-Dawley rat liver S9 fraction assessed as 1-(2-(1-morpholinopropan-2-ylamino)benzo[d]thiazol-6-yl)-8-(pyridin-4-yl)-1H-imidazo[4,5-c][1,7]naphthyridin-4(5H)-one metabolite formation in absence of NADPH after 5 to 120 mins by LC/MS/MS analysis; assay type: ADME; summary of the method: as §3
[19] = Metabolic stability in bile-duct cannulated Sprague-Dawley rat assessed as parent compound remaining in urine at 3 mg/kg, iv measured over 8 hrs post dose; assay type: ADME, organism-based; conditions: read-out: Stability; summary of the method: as §1
[20] = Octanol-water partition coefficient, log P of the compound by shake-flask method; assay type: physicochemical
[21] = Drug excretion in bile-duct cannulated Sprague-Dawley rat feces at 3 mg/kg, iv measured 8 hrs post dose; assay type: ADME, organism-based; conditions: read-out: Drug excretion
[22] = target: T1, Mitogen-activated protein kinase kinase kinase 8; experiment: Inhibition of COT in LPS-stimulated human PBMC assessed as reduction in ERK1/2 phosphorylation incubated for 60 mins followed by LPS stimulation for 12 mins by flow cytometric analysis; summary of the method: as §2
[23] = Equilibrium solubility of the compound at pH 6.8 after 16 hrs by mass spectrometric analysis; assay type: physicochemical; conditions: buffer
[24] = Drug metabolism in human liver S9 fraction assessed as 1-(2-(1-morpholinopropan-2-ylamino)benzo[d]thiazol-6-yl)-8-(pyridin-4-yl)-1H-imidazo[4,5-c][1,7]naphthyridin-4(5H)-one metabolite formation in presence of aldehyde oxidase inhibitor raloxifene; assay type: ADME, subcellular
Summary of the method: (§4)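 M1 formation was measured in liver S9 incubations with no NADPH added, in the presence of the aldehyde oxidase inhibitor raloxifene. The rat S9 fraction received 10 μM raloxifene. The human S9 fraction was tested at two raloxifene concentrations.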

[25] = Drug metabolism in Sprague-Dawley rat liver S9 fraction assessed as 1-(2-(1-morpholinopropan-2-ylamino)benzo[d]thiazol-6-yl)-8-(pyridin-4-yl)-1H-imidazo[4,5-c][1,7]naphthyridin-4(5H)-one metabolite formation in presence of aldehyde oxidase inhibitor raloxifene at 10 uM; assay type: ADME, subcellular; conditions: s9, 10 µM; summary of the method: as §4
[26] = Drug level in bile-duct cannulated Sprague-Dawley rat bile treated with N-(1-morpholinopropan-2-yl)-6-(8-(thiophen-2-yl)-1H-imidazo[4,5-c][1,7]naphthyridin-1-yl)benzo[d]thiazol-2-amine at 3 mg/kg, iv measured 8 hrs post dose; assay type: ADME, organism-based; conditions: in vivo
[27] = Drug level in bile-duct cannulated Sprague-Dawley rat kidney treated with N-(1-morpholinopropan-2-yl)-6-(8-(thiophen-2-yl)-1H-imidazo[4,5-c][1,7]naphthyridin-1-yl)benzo[d]thiazol-2-amine at 3 mg/kg, iv measured 8 hrs post dose; assay type: ADME, organism-based; conditions: in vivo
[28] = Drug level in bile-duct cannulated Sprague-Dawley rat liver treated with N-(1-morpholinopropan-2-yl)-6-(8-(thiophen-2-yl)-1H-imidazo[4,5-c][1,7]naphthyridin-1-yl)benzo[d]thiazol-2-amine at 3 mg/kg, iv measured 8 hrs post dose; assay type: ADME, organism-based; conditions: in vivo
[29] = Drug level in bile-duct cannulated Sprague-Dawley rat urine treated with N-(1-morpholinopropan-2-yl)-6-(8-(thiophen-2-yl)-1H-imidazo[4,5-c][1,7]naphthyridin-1-yl)benzo[d]thiazol-2-amine at 3 mg/kg, iv measured 8 hrs post dose; assay type: ADME, organism-based; conditions: in vivo
[30] = Drug level in bile-duct cannulated Sprague-Dawley rat blood treated with N-(1-morpholinopropan-2-yl)-6-(8-(pyridin-4-yl)-1H-imidazo[4,5-c][1,7]naphthyridin-1-yl)benzo[d]thiazol-2-amine at 3 mg/kg, iv measured 1 to 4 hrs post dose; assay type: ADME, organism-based; conditions: in vivo
[31] = Drug level in bile-duct cannulated Sprague-Dawley rat urine treated with N-(1-morpholinopropan-2-yl)-6-(8-(pyridin-4-yl)-1H-imidazo[4,5-c][1,7]naphthyridin-1-yl)benzo[d]thiazol-2-amine at 3 mg/kg, iv measured over 8 hrs post dose; assay type: ADME, organism-based; conditions: in vivo
[32] = Drug level in bile-duct cannulated Sprague-Dawley rat feces treated with N-(1-morpholinopropan-2-yl)-6-(8-(pyridin-4-yl)-1H-imidazo[4,5-c][1,7]naphthyridin-1-yl)benzo[d]thiazol-2-amine at 3 mg/kg, iv measured over 8 hrs post dose; assay type: ADME, organism-based; conditions: in vivo
[33] = Drug level in bile-duct cannulated Sprague-Dawley rat bile treated with N-(1-morpholinopropan-2-yl)-6-(8-(pyridin-4-yl)-1H-imidazo[4,5-c][1,7]naphthyridin-1-yl)benzo[d]thiazol-2-amine at 3 mg/kg, iv measured over 8 hrs post dose; assay type: ADME, organism-based; conditions: in vivo
[34] = target: MAP kinase-interacting serine/threonine-protein kinase 2 (Homo sapiens, UniProt Q9HBH9); experiment: Inhibition of MKNK2 (unknown origin) after 60 mins in presence of ATP by caliper microfluidic mobility shift assay
[35] = Inhibition of NFkappaB pathway in LPS-stimulated human PBMC assessed as reduction in p65 phosphorylation incubated for 60 mins followed by LPS stimulation for 12 mins by flow cytometric analysis analysis; summary of the method: as §2
[36] = target: Receptor-type tyrosine-protein kinase FLT3 (Homo sapiens, UniProt P36888, D835Y); experiment: Inhibition of FLT3 (563 to 993 residues) D835Y mutant (unknown origin) after 60 mins in presence of ATP by caliper microfluidic mobility shift assay
[37] = Inhibition of MEK/ERK signaling pathway in EGF-stimulated human A431 cells transfected with COT siRNA assessed as reduction in ERK1/2 phosphorylation incubated for 60 mins followed by stimulation with EGF for 10 mins by Western blot analysis; assay type: cell-based; conditions: A-431
[38] = Inhibition of MEK/ERK signaling pathway in TNFalpha-stimulated human A431 cells transfected with COT siRNA assessed as reduction in ERK1/2 phosphorylation incubated for 60 mins followed by stimulation with TNFalpha for 10 mins by Western blot analysis; assay type: cell-based; conditions: A-431
[39] = Equilibrium solubility of the compound at pH 1 after 16 hrs by mass spectrometric analysis; assay type: physicochemical; conditions: buffer, pH 1, 16 h

T1 sequence (P41279 whole entry): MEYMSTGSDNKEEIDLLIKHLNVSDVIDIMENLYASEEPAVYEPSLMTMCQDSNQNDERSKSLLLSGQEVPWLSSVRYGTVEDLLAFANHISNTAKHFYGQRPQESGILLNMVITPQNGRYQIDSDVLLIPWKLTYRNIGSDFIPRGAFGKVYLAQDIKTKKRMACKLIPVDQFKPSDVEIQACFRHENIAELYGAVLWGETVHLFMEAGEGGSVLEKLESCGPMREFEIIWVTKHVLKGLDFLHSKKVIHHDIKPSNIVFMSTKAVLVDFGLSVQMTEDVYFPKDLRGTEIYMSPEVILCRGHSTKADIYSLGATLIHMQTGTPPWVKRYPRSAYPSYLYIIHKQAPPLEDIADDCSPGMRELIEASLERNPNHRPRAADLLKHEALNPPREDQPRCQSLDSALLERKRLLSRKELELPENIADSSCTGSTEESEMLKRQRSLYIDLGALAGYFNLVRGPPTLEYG
MAP kinase-interacting serine/threonine-protein kinase 2, sequence (Q9HBH9 whole entry): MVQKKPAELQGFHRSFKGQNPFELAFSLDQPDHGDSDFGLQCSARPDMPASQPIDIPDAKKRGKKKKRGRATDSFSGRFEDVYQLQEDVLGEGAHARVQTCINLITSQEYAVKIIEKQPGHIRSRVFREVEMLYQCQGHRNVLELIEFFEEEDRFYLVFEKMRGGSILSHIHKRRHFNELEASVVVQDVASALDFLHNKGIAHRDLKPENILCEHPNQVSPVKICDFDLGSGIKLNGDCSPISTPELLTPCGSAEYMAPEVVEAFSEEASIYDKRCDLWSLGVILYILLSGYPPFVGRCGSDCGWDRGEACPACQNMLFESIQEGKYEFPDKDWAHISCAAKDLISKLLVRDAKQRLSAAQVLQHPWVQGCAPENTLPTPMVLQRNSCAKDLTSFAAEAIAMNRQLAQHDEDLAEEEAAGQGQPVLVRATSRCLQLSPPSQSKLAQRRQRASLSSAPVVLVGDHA

SMILES: CC(CN1CCOCC1)Nc1nc2ccc(-n3cnc4cnc5cnc(-c6ccncc6)cc5c43)cc2s1 (stereo not given)
- dose excreted [1]: 0.04%
- dose excreted [2]: 0.13%
- remaining at 1 h, 5 µM [3]: 16%
- clearance [4]: 297 mL/min/kg
- remaining at 4 h [5]: 20%
- solubility thermodynamic at 16 h [6]: > 1000 µM
- Drug excretion [7]: 0.002 %ID
- IC50 [8]: 600 nM
- half-life at 5 µM [9]: < 3 min
- remaining at 1 h [10]: 49%
- IC50 [11]: 70 nM
- Drug metabolism [12]: Metabolite_Detected
- Drug excretion [13]: 0.002 %ID
- dose excreted at 8 h [14]: 0%
- dose excreted at 8 h [15]: 37%
- fraction unbound at 4 h, 5 µM [16]: 0.02
- IC50 [17]: 9 nM
- Drug metabolism [18]: Metabolite_Detected
- dose excreted at 8 h [19]: 2%
- logP [20]: 3.3
- dose excreted at 8 h [21]: 0.33%
- IC50 [22]: 80 nM
- solubility thermodynamic at 16 h [23]: 60 µM (≈ 31.4 µg/mL)

SMILES: O=C(c1ccc(OCCN2CCCCC2)cc1)c1c(-c2ccc(O)cc2)sc2cc(O)ccc12 [RALOXIFENE]
- Drug metabolism [24]: Metabolite_Notdetected
- Drug metabolism [25]: Metabolite_Detected

SMILES: CC(CN1CCOCC1)Nc1nc2ccc(-n3cnc4c(=O)[nH]c5cnc(-c6cccs6)cc5c43)cc2s1 (stereo not given)
- Drug metabolism [26]: Metabolite_Detected
- Drug metabolism [27]: Metabolite_Detected
- Drug metabolism [28]: Metabolite_Detected
- Drug metabolism [29]: Metabolite_Detected

SMILES: CC(CN1CCOCC1)Nc1nc2ccc(-n3cnc4c(=O)[nH]c5cnc(-c6ccncc6)cc5c43)cc2s1 (stereo not given)
- Drug metabolism [30]: Metabolite_Detected
- Drug metabolism [31]: Metabolite_Detected
- Drug metabolism [32]: Metabolite_Detected
- Drug metabolism [33]: Metabolite_Detected

SMILES: c1cnc2ccc(-n3cnc4cnc5cnc(-c6ccsc6)cc5c43)cc2c1
- IC50 [34]: < 1400 nM
- solubility thermodynamic at 16 h [6]: 6 µM (≈ 2.28 µg/mL)
- IC50 [8]: 1780 nM
- IC50 [35]: > 25000 nM
- IC50 [36]: < 340 nM
- IC50 [37]: > 10000 nM
- IC50 [11]: 440 nM
- fraction unbound at 4 h, 5 µM [16]: < 0.01
- IC50 [17]: 20 nM
- logP [20]: 4.2
- IC50 [22]: 540 nM
- solubility thermodynamic at 16 h [23]: < 4 µM
- IC50 [38]: 61 nM

SMILES: c1ccc(-c2cc3c(cn2)ncc2ncn(-c4ccc5nc(NCCN6CCOCC6)sc5c4)c23)cc1
- solubility thermodynamic at 16 h [6]: > 1000 µM
- IC50 [8]: 2500 nM
- IC50 [11]: 270 nM
- fraction unbound at 4 h, 5 µM [16]: < 0.01
- IC50 [17]: 16 nM
- logP [20]: 4.6
- solubility [39]: Soluble
- IC50 [22]: 280 nM
- solubility thermodynamic at 16 h [23]: < 4 µM
